Only some compounds are listed: those with a hit (about 2.3% of all), similar ones and a draw of the others.
OXTR ag: human OXTR agonism | P30559 | CHO-OTR cells, Fluo-8 calcium fluorescence; normalized: DMSO 0%, oxytocin 100% | activation, % at 3 µM | hit rate 0.32% among 320,000;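 active = activation above the mean of all tested compounds plus 3 SD, cutoff set per screening run, cut at about 20% in these data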;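 note: peak over basal fluorescence ratio from a 100 s FLIPR kinetic read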
Target sequence (P30559 whole entry, looked up): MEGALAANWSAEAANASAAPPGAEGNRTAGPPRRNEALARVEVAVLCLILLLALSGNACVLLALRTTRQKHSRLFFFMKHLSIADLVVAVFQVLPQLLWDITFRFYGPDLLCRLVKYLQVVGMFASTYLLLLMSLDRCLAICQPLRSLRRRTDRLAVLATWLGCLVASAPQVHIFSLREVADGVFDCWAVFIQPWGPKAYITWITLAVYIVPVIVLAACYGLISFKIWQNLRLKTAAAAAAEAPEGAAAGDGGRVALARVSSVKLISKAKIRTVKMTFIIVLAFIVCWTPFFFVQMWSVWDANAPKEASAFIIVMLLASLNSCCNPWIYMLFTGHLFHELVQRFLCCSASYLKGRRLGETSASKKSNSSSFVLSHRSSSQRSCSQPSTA
OXTR potentiator: human OXTR potentiation. activation, % at 3 µM. hit rate 0.061% among 320,000. P30559. AID 2445. CHO-OTR cells, Fluo-8 calcium fluorescence, potentiator mode; 0% = oxytocin EC15, 100% = EC100;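 active = activation above that plate's cutoff, the mean activation of tested compounds plus 3 SD, cut at about 6.6% in these data, passing the limit was not always enough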
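assay system = CHO-OTR cells, human receptor | schedule = compound 6 min at room temperature before oxytocin, 100 s read | detection = Fluo-8 intracellular calcium fluorescence, ex 470-495, em 515-575 nm | evaluation = normalized max/min fluorescence ratio, % activation | control set = EC15 oxytocin alone as 0%, 75 nM oxytocin (EC100) as 100%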
TAAR1 ag: human TAAR1 agonism | Q96RJ0 | CHO RD-HGA16 TAAR1, Fluo-8 calcium fluorescence; vehicle wells 0%, saturating PEA agonist 100% | activation, % at 3 µM | hit rate 0.99% among 360,000;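 active = activation above the mean activation of all test compounds in the run plus 3 SD, cut at about 38% in these data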
Target sequence (Q96RJ0 whole entry, looked up): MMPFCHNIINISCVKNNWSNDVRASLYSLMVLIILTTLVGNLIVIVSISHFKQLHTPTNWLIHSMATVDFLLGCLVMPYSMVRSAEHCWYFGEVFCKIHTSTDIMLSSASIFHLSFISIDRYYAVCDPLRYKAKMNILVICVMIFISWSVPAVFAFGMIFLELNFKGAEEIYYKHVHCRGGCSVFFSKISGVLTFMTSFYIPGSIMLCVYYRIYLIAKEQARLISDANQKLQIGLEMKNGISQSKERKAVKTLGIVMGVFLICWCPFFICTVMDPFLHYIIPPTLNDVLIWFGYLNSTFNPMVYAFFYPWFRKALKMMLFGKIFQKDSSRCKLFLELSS
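Test system: RD-HGA16 (CHO) cells co-expressing Gα16 and hTAAR1 / Benchmarks: DMSO vehicle as 0%, PEA at EC100 as 100% / Repeats: no replicates (n 1) / Measure: % activation from peak over basal fluorescence ratio, DMSO-to-PEA scaled / Timing: 17-24 h plating, Fluo-8 75 min 37 °C, 30 min RT / Technique: kinetic Fluo-8 calcium fluorescence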
TAAR1 antag: human TAAR1 antagonism; hit rate 1.5% among 360,000; CHO RD-HGA16 TAAR1, Fluo-8 calcium fluorescence, antagonist; inhibition, % at 3 µM; AID 624466; Q96RJ0;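 active = inhibition above a per-plate cutoff, the mean inhibition of test compounds on that plate plus 3 SD, cut at about 49% in these data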
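System: CHO RD-HGA16 cells bearing hTAAR1. Reagent: EC80 β-phenethylamine stimulus. Schedule: seeding 17-24 h prior, 75-min 37 °C, 30-min RT dye loading. Signal: Fluo-8 intracellular calcium dye fluorescence, real-time kinetic reads. Read-out: % inhibition from peak post-agonist over basal fluorescence ratio. Benchmarks: vehicle wells and EC80 agonist wells. Replicates: n of 1.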
V1aR counter: activates human V1a receptor in oxytocin agonist counter-screen. P37288. CHO-V1R cells, Fluo-8 calcium fluorescence, agonist mode; 0% DMSO, 100% 3 nM vasopressin. activation, % at 3 µM. hit rate 0.25% among 320,000;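 active = activation above the mean activation of all tested compounds plus 3 SD, per screening run, cut at about 20% in these data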;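 note: signal is peak over basal fluorescence ratio across a 100 second FLIPR read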
Each line names hits and unclear results; the compound was inactive in the other large screens.

O=C(CSc1nnc2c(n1)[nH]c1ccccc12)N1CCCCC1	none
O=C(CCCc1c[nH]c2ccccc12)NCCc1c[nH]c2ccccc12	none
O=C1N=c2ccccc2=C1c1sc(=S)n(NC(=O)c2cccc(O)c2)c1O	TAAR1 antag 51 (no result: OXTR ag, OXTR potentiator, V1aR counter)
COc1ccc(NC(=O)/C(C#N)=C/c2ccc(Br)o2)cc1	none
N#C/C(=C\c1ccc(-c2ccc(F)cc2)o1)C(=O)Nc1nc(-c2cccs2)cs1	none
CCN(c1ccccc1)S(=O)(=O)c1ccc(C(=O)N(CCCN(C)C)c2nc3cc4c(cc3s2)OCO4)cc1	none
CCCCC[C@H](O)/C=C/[C@H]1CCC(=O)[C@@H]1CCCCCCC(=O)N1CCCCC1CO (stereo partly drawn)	TAAR1 antag 71
O=C(NCCc1cccs1)C1CCC(=O)N(CCc2cccc(F)c2)C1 (stereo not drawn)	TAAR1 ag 42
O=C(Nc1ccc(Cl)c([N+](=O)[O-])c1)C(Sc1ccccc1)c1ccccc1 (stereo not drawn)	TAAR1 antag 57.3
COC(=O)c1sccc1NC(=O)Nc1ccc(Cl)c(Cl)c1	TAAR1 antag 54
COC(=O)c1cc2c(c3c4cc(OC)ccc4n(S(=O)(=O)c4ccc(OC)cc4)c13)C(=O)N(C)C2	none (no result: OXTR ag, OXTR potentiator, V1aR counter)
Cc1ccc(S(=O)(=O)NC2CC2)s1	none
O=C(Nc1ccccc1)c1cccc(S(=O)(=O)NC2CCCC2)c1	none
COC(=O)N(C)C[C@@H]1OCc2cnnn2CCCC(=O)N([C@H](C)CO)C[C@@H]1C	none (no result: OXTR ag, OXTR potentiator, V1aR counter)
CCOc1cc(/C=C2\SC(=S)N(Nc3ccccc3)C2=O)ccc1O	OXTR ag 47, TAAR1 ag 51, TAAR1 antag 60, V1aR counter 27
C=CCn1c(SCc2ccc(C(=O)Nc3nccs3)cc2)nnc1-c1ccc(C)c(Cl)c1	TAAR1 antag 64.8
O=c1nccc(N/N=C/c2ccccc2O)[nH]1	TAAR1 ag 38.5 (no result: OXTR ag, OXTR potentiator, V1aR counter)
C=CCN=C1NC(c2cccc(F)c2)C(C(=O)OC)=C(C)N1Cc1ccccc1C(F)(F)F (stereo not drawn)	none (no result: OXTR ag, OXTR potentiator, V1aR counter)
CCC(C)C(CO)NCCCn1cnc2c(OC)ncnc21 (stereo not drawn)	none (no result: OXTR ag, OXTR potentiator, V1aR counter)
Cc1ccccc1Cn1c(C)c(C(=O)NCc2cccc(Cl)c2)sc1=O	none (no result: OXTR ag, OXTR potentiator, V1aR counter)
O=C(/C=C/Nc1ccccc1)c1ccc(Oc2ncccn2)cc1	TAAR1 ag 43
O=Cc1cscc1[B-](F)(F)F	none (no result: OXTR ag, OXTR potentiator, V1aR counter)
CCOC(=O)c1ccc(S(=O)(=O)N2CCN(S(=O)(=O)CC)CC2)cc1	none
CC(=O)c1ccc(S(=O)(=O)Nc2ccc(C(=O)NCC(c3cccs3)N3CCOCC3)cc2)cc1 (stereo not drawn)	none
COc1ccccc1C=NN=C(NN=Cc1ccccc1OC)NN=Cc1ccccc1OC	TAAR1 antag 52.3 (no result: OXTR ag, OXTR potentiator, V1aR counter)
CN(CC(=O)Nc1cc([N+](=O)[O-])ccc1Cl)Cc1ccc(Br)cc1	none
C=CCCC1CN(Cc2ccc(OC)cc2)S(=O)(=O)c2c(F)cccc2O1 (stereo not drawn)	none (no result: OXTR ag, OXTR potentiator, V1aR counter)
Cc1cc(/C=N/NC(N)=S)c(O)c(/C=N/NC(N)=S)c1	TAAR1 ag 50
CCOc1cc(/C=N/NC(=O)c2cccc([N+](=O)[O-])c2)ccc1OS(=O)(=O)c1ccccc1	TAAR1 antag 52
Nc1nc(-c2ccc3c(c2)CCCC3)c(CC(=O)O)s1	none (no result: OXTR ag, OXTR potentiator, V1aR counter)
COc1ccc(NC(=O)Cc2csc(NC(=O)Nc3ccccc3OC)n2)cc1	TAAR1 antag 49 (no result: OXTR ag, OXTR potentiator, V1aR counter)
CCc1ccccc1OCC(=O)Nc1ccc(F)c(S(=O)(=O)N2CCOCC2)c1	none (no result: OXTR ag, OXTR potentiator, V1aR counter)
Cc1ccccc1Cn1cc(NC(=O)c2noc3c2CC(C(C)(C)C)CC3)cn1 (stereo not drawn)	TAAR1 ag 39, TAAR1 antag 63
O=c1[nH]cc(S(=O)(=O)N2CCOCC2)c(=O)[nH]1	none
CCN1C(=O)/C(=C\C=C\c2ccccc2[N+](=O)[O-])SC1=S	none (no result: OXTR ag, OXTR potentiator, V1aR counter)
CC[C@@H]1Cc2[nH][nH]c(=O)c2[C@@H](c2ccc(Cl)cc2)O1	none (no result: OXTR ag, OXTR potentiator, V1aR counter)
COC(=O)[C@@H]1[C@@H](C#N)C2(c3ccccc3-c3ccccc32)N(c2ccc(Cl)cc2)N1C#N	TAAR1 antag 50
COc1ccc(C(CCN2CCOCC2)c2c(OC)cc(OC)c3c(-c4ccccc4)cc(=O)oc23)cc1 (stereo not drawn)	TAAR1 ag 40.1 (no result: OXTR ag, OXTR potentiator, V1aR counter)
Clc1ccccc1-c1nc2nc3ccccc3nc2n1-c1ccc2c(c1)OCO2	TAAR1 antag 49
CN(C)c1ccc(C(=O)/C=C/c2ccc(Br)cc2)cc1	none
COc1cc2nc(N(CCCN(C)C)C(=O)c3ccc(S(=O)(=O)N4CCc5ccccc54)cc3)sc2cc1OC	TAAR1 ag 39.9
CCc1nc2ccc(C(=O)Nc3cccc(OCC(=O)N(C)C)c3)cn2c1N(C)Cc1ccc(OC)cc1	TAAR1 antag 54 (no result: OXTR ag, OXTR potentiator, V1aR counter)
CCSc1nnc(NC(=O)CCN2C(=O)C3CCCCC3C2=O)s1 (stereo not drawn)	none
Fc1ccc(C2=CC(c3ccc(Br)o3)n3ncnc3N2)cc1 (stereo not drawn)	OXTR ag 51, V1aR counter 34 (no result: TAAR1 ag, TAAR1 antag)
O=C(Nc1ncc(Cc2ccc(SC(F)F)cc2)s1)c1ccc(OC(F)F)cc1	OXTR ag 23, TAAR1 ag 46, V1aR counter 25
Cc1ccc(C)c(N2CCN(C3C(=O)Nc4ccccc4-n4nnnc43)CC2)c1 (stereo not drawn)	none (no result: OXTR ag, OXTR potentiator, V1aR counter)
COc1cc(=O)n(C)c2ccccc12	none
COc1cc(/C=C2/SC(=S)N(CC3CCCO3)C2=O)ccc1O (stereo not drawn)	OXTR ag 48, TAAR1 ag 42, V1aR counter 32
CC1Cc2cc(-c3csc(NC(=O)Cc4cccs4)n3)ccc2N1S(C)(=O)=O (stereo not drawn)	TAAR1 antag 61.2
CN1C2CCC1/C(=C\c1ccc(F)cc1)C(=O)/C2=C/c1ccc(F)cc1	none
N#Cc1ccc(-c2ccc(OCC(O)Cn3nnc4ccccc43)cc2)cc1 (stereo not drawn)	TAAR1 antag 56
Cc1cccc(C(=O)NC(=S)NNC(=O)c2cccs2)c1	OXTR ag 36, TAAR1 ag 129, TAAR1 antag 61, V1aR counter 26
COc1cc([N+](=O)[O-])cc(/C=C2/SC(=S)N(Cc3ccccc3)C2=O)c1O	OXTR ag 82, V1aR counter 64
O=C(NC1CC1)c1ccc2sc([C@H]3C[C@H](O)[C@@H](CO)O3)nc2c1	none (no result: OXTR ag, OXTR potentiator, V1aR counter)
